Measured values as given in ChEMBL document CHEMBL1128425, “5-Methyl-1-(3-pyridylcarbamoyl)-1,2,3,5-tetrahydropyrrolo[2,3-f]indole: a novel 5-HT2C/5-HT2B receptor antagonist with improved affinity, selectivity, and oral activity” (J Med Chem, 1995).

Key:
[1] = biological target: 5-hydroxytryptamine receptor 2B (Rattus norvegicus, UniProt P30994); assay: Inhibitory potency against rat stomach fundus 5-hydroxytryptamine 2B receptor; format: tissue-based; conditions: read-out: pA2 (converted)
Procedure, shortened: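 Functional antagonism in isolated rat stomach fundus, with contraction evoked by 5-HT as the agonist. Values are means ± SEM of n ≥ 3 determinations.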

[2] = biological target: 5-hydroxytryptamine receptor 2A (Homo sapiens, UniProt P28223); assay: Binding affinity against human 5-hydroxytryptamine 2A receptor expressed in 293 cells using [3H]ketanserin; format: cell-based, HEK293
Sequence of 5-hydroxytryptamine receptor 2A (P28223 whole entry): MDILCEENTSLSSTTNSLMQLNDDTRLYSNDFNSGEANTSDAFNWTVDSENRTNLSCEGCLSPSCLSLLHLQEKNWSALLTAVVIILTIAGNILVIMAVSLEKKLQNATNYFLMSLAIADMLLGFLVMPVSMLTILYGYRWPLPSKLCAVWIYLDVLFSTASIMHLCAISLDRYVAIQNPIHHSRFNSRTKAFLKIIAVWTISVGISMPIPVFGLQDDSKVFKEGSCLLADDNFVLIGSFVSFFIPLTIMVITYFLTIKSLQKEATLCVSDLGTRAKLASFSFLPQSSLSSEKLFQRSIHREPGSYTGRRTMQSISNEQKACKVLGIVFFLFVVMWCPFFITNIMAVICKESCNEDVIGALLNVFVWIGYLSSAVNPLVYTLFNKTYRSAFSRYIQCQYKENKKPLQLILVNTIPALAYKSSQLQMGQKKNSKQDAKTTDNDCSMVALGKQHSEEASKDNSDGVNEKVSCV
Procedure, shortened: (§1)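 Radioligand binding at cloned human receptors expressed in 293 cells: [³H]ketanserin for 5-HT2A, [³H]mesulergine for 5-HT2C. Values are means ± SEM of n ≥ 3 determinations.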

[3] = biological target: 5-hydroxytryptamine receptor 1E (Homo sapiens, UniProt P28566); assay: Binding affinity against human 5-hydroxytryptamine 1E receptor expressed in CHO cells; format: cell-based
Sequence of 5-hydroxytryptamine receptor 1E (P28566 whole entry): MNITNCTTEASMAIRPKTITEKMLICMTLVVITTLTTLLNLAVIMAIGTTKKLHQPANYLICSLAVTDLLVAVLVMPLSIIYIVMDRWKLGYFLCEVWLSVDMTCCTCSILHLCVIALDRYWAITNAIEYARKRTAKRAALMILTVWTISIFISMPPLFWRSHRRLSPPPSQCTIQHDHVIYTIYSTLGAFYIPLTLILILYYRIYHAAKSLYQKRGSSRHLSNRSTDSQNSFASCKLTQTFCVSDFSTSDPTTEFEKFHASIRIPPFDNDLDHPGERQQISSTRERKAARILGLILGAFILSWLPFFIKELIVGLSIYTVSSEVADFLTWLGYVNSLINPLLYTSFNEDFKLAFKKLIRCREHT
Procedure, shortened: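 Displacement binding at cloned human 5-HT1E receptors expressed in CHO cells, using [³H]-5-HT as radioligand.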

D(2) dopamine receptor = D(2) dopamine receptor (Homo sapiens, UniProt P14416); assay: Binding affinity against human Dopamine receptor D2 expressed in CHO cells using [125I]iodosulpiride; format: cell-based
Sequence of D(2) dopamine receptor (P14416 whole entry): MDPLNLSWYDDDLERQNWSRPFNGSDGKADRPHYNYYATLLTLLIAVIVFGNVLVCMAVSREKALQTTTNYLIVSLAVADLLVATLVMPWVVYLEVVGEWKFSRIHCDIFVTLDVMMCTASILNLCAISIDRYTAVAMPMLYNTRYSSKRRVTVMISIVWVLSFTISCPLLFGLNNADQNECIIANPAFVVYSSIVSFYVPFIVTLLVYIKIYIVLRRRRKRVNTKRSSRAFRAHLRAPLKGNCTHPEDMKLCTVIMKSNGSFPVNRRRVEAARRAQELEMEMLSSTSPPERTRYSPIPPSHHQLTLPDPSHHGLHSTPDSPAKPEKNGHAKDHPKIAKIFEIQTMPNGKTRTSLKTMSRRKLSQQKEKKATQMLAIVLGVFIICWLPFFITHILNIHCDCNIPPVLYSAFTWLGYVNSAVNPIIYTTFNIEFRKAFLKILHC

[4] = biological target: T1, Adrenergic receptor alpha-1 (Rattus norvegicus, UniProt P15823+P23944+P43140); assay: Binding affinity against rat Alpha-1 adrenergic receptor; format: protein assay
T1 sequence (P15823 whole entry): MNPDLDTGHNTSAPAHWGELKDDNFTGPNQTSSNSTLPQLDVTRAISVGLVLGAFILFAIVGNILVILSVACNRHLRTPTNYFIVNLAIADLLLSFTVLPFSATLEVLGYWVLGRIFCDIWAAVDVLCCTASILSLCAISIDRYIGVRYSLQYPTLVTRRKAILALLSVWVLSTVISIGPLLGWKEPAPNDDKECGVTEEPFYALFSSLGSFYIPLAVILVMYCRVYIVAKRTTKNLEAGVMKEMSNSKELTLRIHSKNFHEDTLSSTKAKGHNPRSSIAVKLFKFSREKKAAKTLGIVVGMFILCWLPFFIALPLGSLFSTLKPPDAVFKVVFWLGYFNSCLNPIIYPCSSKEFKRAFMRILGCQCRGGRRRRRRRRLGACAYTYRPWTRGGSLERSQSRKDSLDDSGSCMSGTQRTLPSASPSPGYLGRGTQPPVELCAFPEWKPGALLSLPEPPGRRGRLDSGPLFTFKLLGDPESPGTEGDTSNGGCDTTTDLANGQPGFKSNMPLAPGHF
T1 sequence (P23944 whole entry): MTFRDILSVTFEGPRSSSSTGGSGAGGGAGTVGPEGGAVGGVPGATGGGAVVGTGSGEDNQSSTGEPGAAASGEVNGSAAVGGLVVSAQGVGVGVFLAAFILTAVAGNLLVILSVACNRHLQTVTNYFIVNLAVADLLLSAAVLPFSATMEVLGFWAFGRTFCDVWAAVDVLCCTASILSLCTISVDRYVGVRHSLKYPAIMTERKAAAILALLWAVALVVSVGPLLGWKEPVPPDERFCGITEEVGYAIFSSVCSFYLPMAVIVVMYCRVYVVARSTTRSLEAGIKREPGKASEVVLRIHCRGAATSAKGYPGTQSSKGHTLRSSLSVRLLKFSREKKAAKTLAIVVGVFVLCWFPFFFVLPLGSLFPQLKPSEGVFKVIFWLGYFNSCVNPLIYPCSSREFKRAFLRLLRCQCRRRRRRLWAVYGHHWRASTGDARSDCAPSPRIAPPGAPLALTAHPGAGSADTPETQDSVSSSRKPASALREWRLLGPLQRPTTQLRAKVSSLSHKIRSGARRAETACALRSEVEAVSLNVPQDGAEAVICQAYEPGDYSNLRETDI
T1 sequence (P43140 whole entry): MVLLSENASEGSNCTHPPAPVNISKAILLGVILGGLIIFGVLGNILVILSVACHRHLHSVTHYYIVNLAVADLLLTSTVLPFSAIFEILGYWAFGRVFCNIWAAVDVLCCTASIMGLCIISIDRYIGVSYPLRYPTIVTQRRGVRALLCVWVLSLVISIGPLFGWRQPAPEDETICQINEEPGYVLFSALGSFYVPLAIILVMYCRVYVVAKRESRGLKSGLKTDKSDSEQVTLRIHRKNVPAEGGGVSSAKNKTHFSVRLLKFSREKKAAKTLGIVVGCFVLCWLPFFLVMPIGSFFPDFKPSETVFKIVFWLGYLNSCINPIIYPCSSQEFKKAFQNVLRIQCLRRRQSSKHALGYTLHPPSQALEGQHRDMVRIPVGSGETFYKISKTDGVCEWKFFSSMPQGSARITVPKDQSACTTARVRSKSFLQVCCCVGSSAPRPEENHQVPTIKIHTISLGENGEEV

[5] = biological target: 5-hydroxytryptamine receptor 1D (Cavia porcellus, UniProt Q60484); assay: Binding affinity against guinea pig 5-hydroxytryptamine 1D receptor
Sequence of 5-hydroxytryptamine receptor 1D (Q60484 whole entry): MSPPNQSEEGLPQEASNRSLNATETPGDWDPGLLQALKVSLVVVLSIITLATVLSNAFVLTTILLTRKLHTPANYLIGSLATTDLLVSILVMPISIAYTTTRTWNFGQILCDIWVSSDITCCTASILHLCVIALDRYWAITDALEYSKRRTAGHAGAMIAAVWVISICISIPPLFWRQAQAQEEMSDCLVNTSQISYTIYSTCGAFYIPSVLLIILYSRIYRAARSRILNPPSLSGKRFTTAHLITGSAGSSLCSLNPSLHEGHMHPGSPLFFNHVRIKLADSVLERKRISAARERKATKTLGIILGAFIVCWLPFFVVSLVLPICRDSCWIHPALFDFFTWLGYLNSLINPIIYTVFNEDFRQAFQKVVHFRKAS

Adenosine receptor A1 = biological target: T2, Adenosine receptor A1 (Rattus norvegicus, UniProt P25099); assay: Binding affinity against rat Adenosine A1 receptor
T2 sequence (P25099 whole entry): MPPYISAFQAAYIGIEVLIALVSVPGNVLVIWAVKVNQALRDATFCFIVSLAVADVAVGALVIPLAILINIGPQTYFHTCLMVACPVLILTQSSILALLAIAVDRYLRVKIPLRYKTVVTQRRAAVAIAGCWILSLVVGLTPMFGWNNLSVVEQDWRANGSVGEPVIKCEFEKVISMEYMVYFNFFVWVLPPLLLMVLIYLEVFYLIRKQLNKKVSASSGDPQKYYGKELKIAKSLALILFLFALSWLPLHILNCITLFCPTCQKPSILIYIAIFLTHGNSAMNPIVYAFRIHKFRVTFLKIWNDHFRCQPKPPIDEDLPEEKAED

Histamine H1 receptor = Histamine H1 receptor (Cavia porcellus, UniProt P31389); assay: Binding affinity against guinea pig H1 receptor
Sequence of Histamine H1 receptor (P31389 whole entry): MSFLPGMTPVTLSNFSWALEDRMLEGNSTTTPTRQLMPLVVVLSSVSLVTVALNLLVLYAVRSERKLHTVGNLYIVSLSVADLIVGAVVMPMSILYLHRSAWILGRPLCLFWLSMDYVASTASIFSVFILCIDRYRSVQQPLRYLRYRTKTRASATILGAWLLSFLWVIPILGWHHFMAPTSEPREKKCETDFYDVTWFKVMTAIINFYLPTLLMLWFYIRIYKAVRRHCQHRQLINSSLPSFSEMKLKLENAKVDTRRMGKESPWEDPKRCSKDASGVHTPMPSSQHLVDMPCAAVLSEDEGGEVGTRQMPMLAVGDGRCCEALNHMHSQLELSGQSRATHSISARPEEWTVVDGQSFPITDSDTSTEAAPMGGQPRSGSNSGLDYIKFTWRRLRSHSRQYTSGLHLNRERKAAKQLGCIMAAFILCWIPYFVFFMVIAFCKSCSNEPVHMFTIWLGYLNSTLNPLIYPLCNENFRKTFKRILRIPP

D(3) dopamine receptor = D(3) dopamine receptor (Homo sapiens, UniProt P35462); assay: Binding affinity human Dopamine receptor D3 expressed in CHO cells using [125I]iodosulpiride; format: cell-based
Sequence of D(3) dopamine receptor (P35462 whole entry): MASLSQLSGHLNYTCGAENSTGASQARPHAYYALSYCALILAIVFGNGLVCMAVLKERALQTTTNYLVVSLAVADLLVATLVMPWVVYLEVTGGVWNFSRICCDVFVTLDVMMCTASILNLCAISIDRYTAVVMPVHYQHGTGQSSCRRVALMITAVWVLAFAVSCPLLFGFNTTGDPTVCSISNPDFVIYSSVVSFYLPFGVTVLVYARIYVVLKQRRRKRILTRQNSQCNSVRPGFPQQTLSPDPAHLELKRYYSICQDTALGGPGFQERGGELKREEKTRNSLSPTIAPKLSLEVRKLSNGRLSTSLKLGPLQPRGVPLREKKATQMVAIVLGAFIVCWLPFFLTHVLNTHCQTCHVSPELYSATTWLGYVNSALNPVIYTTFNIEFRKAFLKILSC

[6] = biological target: 5-hydroxytryptamine receptor 4 (Rattus norvegicus, UniProt Q62758); assay: Binding affinity against rat 5-hydroxytryptamine 4 receptor
Sequence of 5-hydroxytryptamine receptor 4 (Q62758 whole entry): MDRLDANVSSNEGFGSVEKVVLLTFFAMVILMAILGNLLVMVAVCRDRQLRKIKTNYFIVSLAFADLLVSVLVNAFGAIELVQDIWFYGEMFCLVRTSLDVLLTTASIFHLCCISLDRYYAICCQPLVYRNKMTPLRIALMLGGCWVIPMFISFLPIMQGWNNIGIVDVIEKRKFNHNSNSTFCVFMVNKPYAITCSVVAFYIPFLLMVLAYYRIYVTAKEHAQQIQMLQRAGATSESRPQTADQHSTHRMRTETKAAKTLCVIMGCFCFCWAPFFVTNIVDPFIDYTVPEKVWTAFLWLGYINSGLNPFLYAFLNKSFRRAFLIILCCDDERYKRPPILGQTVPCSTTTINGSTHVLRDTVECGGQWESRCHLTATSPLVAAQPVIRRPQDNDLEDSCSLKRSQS

[7] = biological target: T3, Serotonin 3 (5-HT3) receptor (Rattus norvegicus, UniProt P35563+Q9JJ16); assay: Binding affinity against rat 5-hydroxytryptamine 3 receptor; format: protein-complex assay
T3 sequence (P35563 whole entry): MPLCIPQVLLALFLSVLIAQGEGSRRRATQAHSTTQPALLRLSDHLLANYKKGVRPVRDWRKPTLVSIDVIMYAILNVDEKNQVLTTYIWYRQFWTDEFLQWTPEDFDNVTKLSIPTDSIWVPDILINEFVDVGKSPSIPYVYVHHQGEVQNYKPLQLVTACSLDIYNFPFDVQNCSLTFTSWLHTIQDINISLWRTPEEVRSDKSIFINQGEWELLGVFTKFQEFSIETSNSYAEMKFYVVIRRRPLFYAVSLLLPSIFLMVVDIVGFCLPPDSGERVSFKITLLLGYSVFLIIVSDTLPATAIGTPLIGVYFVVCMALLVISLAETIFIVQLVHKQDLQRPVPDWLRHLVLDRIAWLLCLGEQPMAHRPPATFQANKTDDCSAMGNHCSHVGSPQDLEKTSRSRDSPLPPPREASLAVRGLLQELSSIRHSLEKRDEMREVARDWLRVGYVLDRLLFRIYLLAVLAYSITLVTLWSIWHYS
T3 sequence (Q9JJ16 whole entry): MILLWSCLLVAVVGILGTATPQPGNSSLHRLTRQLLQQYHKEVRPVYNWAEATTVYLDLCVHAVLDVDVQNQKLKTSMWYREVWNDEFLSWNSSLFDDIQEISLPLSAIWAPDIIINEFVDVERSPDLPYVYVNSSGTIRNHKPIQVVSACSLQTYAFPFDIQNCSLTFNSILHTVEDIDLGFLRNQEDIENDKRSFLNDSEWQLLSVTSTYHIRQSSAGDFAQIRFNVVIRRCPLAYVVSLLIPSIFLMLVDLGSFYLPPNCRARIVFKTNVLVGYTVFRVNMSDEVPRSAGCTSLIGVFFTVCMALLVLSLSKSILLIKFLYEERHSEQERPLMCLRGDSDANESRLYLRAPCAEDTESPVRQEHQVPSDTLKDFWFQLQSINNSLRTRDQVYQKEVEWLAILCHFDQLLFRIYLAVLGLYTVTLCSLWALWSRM

Rattus norvegicus = assay: In vivo potency to block hypolocomotion response to m-CPP in rat after oral administration; format: functional; conditions: read-out: ID50 (the source's name)
[8] = biological target: T4, 5-hydroxytryptamine receptor 1A (Rattus norvegicus, UniProt P19327); assay: Binding affinity against rat 5-hydroxytryptamine 1A receptor
T4 sequence (P19327 whole entry): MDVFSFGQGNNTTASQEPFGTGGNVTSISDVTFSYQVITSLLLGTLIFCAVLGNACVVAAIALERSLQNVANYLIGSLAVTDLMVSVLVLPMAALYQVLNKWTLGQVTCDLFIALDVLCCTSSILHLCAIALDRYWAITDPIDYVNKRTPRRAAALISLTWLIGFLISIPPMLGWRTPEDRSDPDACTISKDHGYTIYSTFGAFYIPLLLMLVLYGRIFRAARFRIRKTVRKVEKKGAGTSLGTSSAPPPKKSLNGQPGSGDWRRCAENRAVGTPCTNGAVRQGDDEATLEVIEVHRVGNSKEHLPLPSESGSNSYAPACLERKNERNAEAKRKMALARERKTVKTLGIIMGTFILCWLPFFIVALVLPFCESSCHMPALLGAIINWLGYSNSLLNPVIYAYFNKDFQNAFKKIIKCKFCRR

[9] = biological target: T5, 5-hydroxytryptamine receptor 2C (Homo sapiens, UniProt P28335); assay: (§2) Binding affinity against human 5-hydroxytryptamine 2C receptor expressed in 293 cells using [3H]mesulergine; format: cell-based, HEK293; procedure, shortened: as §1
T5 sequence (P28335 whole entry): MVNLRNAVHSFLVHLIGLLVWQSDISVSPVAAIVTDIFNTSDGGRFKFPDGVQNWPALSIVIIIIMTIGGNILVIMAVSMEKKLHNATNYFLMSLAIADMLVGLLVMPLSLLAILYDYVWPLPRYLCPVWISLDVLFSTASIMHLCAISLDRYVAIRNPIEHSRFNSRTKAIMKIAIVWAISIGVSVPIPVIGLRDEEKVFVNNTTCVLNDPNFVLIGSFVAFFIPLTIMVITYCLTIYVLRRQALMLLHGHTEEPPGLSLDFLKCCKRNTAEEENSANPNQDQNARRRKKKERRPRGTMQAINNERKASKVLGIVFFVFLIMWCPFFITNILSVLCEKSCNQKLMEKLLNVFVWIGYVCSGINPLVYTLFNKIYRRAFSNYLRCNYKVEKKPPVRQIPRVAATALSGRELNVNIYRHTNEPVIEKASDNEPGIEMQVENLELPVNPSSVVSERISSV

[10] = biological target: T5, 5-hydroxytryptamine receptor 2C; assay: as §2; format: cell-based, HEK293; remark: listed apart in the source
Procedure, shortened: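 Radioligand binding to cloned human receptor in 293 cells with [3H]mesulergine; values are means ± SEM of at least 3 determinations.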

Sequence of 5-hydroxytryptamine receptor 2B (P30994 whole entry): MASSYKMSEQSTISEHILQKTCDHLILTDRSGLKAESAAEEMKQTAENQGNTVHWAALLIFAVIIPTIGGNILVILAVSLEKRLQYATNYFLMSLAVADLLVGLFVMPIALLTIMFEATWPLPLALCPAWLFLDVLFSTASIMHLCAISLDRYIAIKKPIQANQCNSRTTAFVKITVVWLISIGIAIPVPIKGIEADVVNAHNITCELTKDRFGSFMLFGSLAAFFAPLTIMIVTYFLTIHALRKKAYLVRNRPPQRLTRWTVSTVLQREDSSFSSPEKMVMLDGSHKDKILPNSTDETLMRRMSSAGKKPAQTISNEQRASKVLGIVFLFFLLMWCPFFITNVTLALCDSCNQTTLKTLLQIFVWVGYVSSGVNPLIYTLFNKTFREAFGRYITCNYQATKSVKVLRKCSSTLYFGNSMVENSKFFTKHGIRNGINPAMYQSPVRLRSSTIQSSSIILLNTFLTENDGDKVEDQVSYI

Structure (SMILES)	Kb [1]	Ki [2]	Ki [9]	ED50 (Rattus norvegicus)	further results
Cn1ccc2cc3c(cc21)CCN3C(=O)Nc1cccnc1	3.31 nM	1620 nM		5.5 mg/kg	Ki [3]: > 5010 nM; Ki (D(2) dopamine receptor): > 10000 nM; Log Ki [4]: > -5; Ki [5]: > 1000 nM; Ki (Adenosine receptor A1): > 50100 nM; Ki (Histamine H1 receptor): > 10000 nM; Ki (D(3) dopamine receptor): > 10000 nM; Ki [6]: 5010 nM; Ki [7]: > 10000 nM; Ki [8]: > 10000 nM
Cn1ccc2c3c(ccc21)N(C(=O)Nc1cccnc1)CCC3	60.3 nM	> 6310 nM	> 6310 nM		

Continued, in another order:

Kb [1]	Ki [2]	Ki [9]	Structure (SMILES)	ED50 (Rattus norvegicus)	further results
17.8 nM	2880 nM	66.1 nM	Cn1ccc2c3c(ccc21)N(C(=O)Nc1cccnc1)CC3		
39.8 nM			Cl.Cn1ccc2cc(NC(=O)Nc3cccnc3)ccc21	19.2 mg/kg	Ki [10]: 138 nM
53.7 nM	> 6310 nM	4070 nM	Cn1ccc2cc3c(cc21)CCCN3C(=O)Nc1cccnc1		
